High-throughput results deposited in PubChem BioAssay by several laboratories.
IDE cell inh = inhibitors of human insulin-degrading enzyme in cells; P14735; HEK cells, FAbetaB cleavage, fluorescence polarization; inhibition, % at 5.59 µM; 320,000 compounds, 0.41% hits;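 active means percent inhibition above the average of all tested compounds plus 3 SD, set per screening campaign, cut at about 16% in these data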;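 further: IDE supplied by intact live HEK cells; FP after avidin binding of uncleaved biotin substrate so inhibition keeps polarization high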
Target sequence (P14735 whole entry, looked up): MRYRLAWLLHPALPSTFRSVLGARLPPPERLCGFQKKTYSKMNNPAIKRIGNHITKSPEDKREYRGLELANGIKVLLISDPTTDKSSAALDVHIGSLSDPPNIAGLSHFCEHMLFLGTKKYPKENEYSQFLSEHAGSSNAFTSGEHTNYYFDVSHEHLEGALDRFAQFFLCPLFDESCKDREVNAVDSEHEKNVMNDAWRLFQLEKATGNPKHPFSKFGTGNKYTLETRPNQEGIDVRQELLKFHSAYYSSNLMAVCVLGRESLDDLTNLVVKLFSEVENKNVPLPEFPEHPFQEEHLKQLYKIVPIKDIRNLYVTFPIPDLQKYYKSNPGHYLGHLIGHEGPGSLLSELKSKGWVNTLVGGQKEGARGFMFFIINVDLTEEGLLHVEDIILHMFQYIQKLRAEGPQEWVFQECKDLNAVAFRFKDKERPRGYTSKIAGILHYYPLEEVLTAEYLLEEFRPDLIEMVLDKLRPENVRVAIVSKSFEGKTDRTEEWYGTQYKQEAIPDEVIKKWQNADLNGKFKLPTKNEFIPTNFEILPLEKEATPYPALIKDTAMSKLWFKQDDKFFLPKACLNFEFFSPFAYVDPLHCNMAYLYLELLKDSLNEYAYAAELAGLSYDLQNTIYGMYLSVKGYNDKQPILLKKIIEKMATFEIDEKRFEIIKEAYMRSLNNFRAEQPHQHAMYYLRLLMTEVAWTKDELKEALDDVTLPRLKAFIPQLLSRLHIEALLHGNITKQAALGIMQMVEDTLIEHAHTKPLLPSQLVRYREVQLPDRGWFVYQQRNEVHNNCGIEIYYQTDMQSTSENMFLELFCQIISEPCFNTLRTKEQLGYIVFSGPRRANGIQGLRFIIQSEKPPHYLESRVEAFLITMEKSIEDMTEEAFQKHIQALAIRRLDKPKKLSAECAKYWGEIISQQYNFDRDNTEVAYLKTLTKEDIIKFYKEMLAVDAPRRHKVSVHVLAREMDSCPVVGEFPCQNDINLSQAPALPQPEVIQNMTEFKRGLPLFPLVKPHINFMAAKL
TbMetRS inhib = blocks T. brucei methionyl-tRNA synthetase activity | purified T. brucei MetRS, ATP depletion, Kinase-Glo luminescence | inhibition, % at 11.9 µM | 360,000 compounds, 0.4% hits;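 active means inhibition above a per-plate cutoff of the control wells' mean inhibition plus 3 SD, cut at about 5.5% in these data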
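System: purified T. brucei MetRS enzyme / Detection: Kinase-Glo luciferase luminescence reporting remaining unconsumed ATP / Medium: HEPES buffer with MgCl2, KCl, DTT, spermine, BSA, pyrophosphatase / Replication: singlicate, one well per compound / Evaluation: percent inhibition relative to median high and low control wells / Schedule: 2 h aminoacylation at 25 °C after 15 min preincubation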
IDE act = IDE (human) activation, cell-based; P14735; HEK cells, FAbeta-B cleavage, fluorescence polarization; 0% vehicle, 100% cell-free pure enzyme wells; activation, % at 5.96 µM; 340,000 compounds, 0.073% hits; AID 493087;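 active means activation above the mean of all tested compounds plus 3 SD, set per screening campaign, cut at about 17% in these data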
CSN inh = inhibitors of human CSN-mediated cullin deneddylation; Q92905; Purified CSN, SCF-Nedd8-OG deneddylation, fluorescence polarization; inhibition, % at 12.5 µM; 360,000 compounds, 0.38% hits; AID 651999;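 active means pattern-corrected inhibition above about 35%, with an unprinted fluorescence ratio check between 0.5 and 1.5, limit read from the data, passing the limit was not always enough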
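Detection – fluorescence polarization · System – HEK293T-derived human Csn5 enzyme · Controls – substrate-only high control, full reaction low control · Timing – 90 min, room temperature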
HNF4A DNA FP = change in binding of human HNF4 alpha to DNA; P41235; HNF4a-FITC DNA binding, fluorescence polarization, 1 h; activity change, % at 10 µM; 360,000 compounds, 0.3% hits; in the data active means activity change above about 30%, passing the limit was not always enough
TPT1 inhibitor = blocks Candida albicans tRNA 2'-phosphotransferase. AID 1962. inhibition, % at 5 µM. 300,000 compounds, 0.81% hits. recombinant caTPT1, FP RNA substrate dephosphorylation;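 active means inhibition above the mean of all tested compounds plus 3 SD, set per screening campaign, cut at about 24% in these data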
caTPT1 confirm = TPT1 (C. albicans) inhibition, confirmation. inhibition, % at 5 µM. recombinant caTPT1, fluorescence polarization, RNase T1 coupled. 2,400 compounds, 74% hits. shares compounds with TPT1 inhibitor;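 active means inhibition above the primary screen limit, the mean inhibition of all tested compounds plus 3 SD, cut at about 25% in these data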
RNase T1 counter = blocks Aspergillus oryzae RNase T1, a TPT1 counter-screen | shares compounds with TPT1 inhibitor | RNase T1 cleavage, fluorescence polarization, 1536-well | inhibition, % at 5 µM | 2,400 compounds, 83% hits;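 active means inhibition above the solvent-only control well mean plus 3 SD, limit set per screening run, cut at about 23% in these data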;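 further: inhibitors block cleavage so intact labeled substrate keeps polarization high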
IDE inh confirm = confirmation of human insulin-degrading enzyme inhibitors in cells. shares compounds with IDE cell inh. HEK cells, FAbetaB cleavage, fluorescence polarization. inhibition, % at 5.59 µM. 1,200 compounds, 51% hits;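 active means mean inhibition across triplicate wells above the cutoff set by the earlier primary insulin-degrading enzyme screen, cut at about 16% in these data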
HEK293 tox = kills HEK cells in IDE inhibitor counter-screen. shares compounds with IDE cell inh. inhibition, % at 5.59 µM. HEK293 cytotoxicity, ATP luminescence. AID 449730. 1,200 compounds, 28% hits; in the data active means inhibition above about 22%
CSN5 deneddyl = validation of inhibitors of human CSN-mediated cullin deneddylation. shares compounds with CSN inh. Csn5 deneddylation of SCF-Nedd8OG, fluorescence polarization, 90 min. inhibition, % at 16.6 µM. 540 compounds, 62% hits; in the data active means inhibition above about 50%
MMP2 cntr CSN = counter-screen for CSN deneddylation inhibitors: human MMP-2 inhibition; 540 compounds, 33% hits; recombinant MMP-2, FRET substrate fluorescence, 60 min; inhibition, % at 16.6 µM; shares compounds with CSN inh;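 active means corrected plate-normalized z-score of 5 or more, or -5 or less, or inhibition of 15% or more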
Thrombin counter = counter-screen for CSN deneddylation inhibitors: bovine thrombin inhibition | shares compounds with CSN inh | bovine thrombin cleavage of Ub4-pepOG, fluorescence polarization | inhibition, % at 16.6 µM | 540 compounds, 49% hits;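 active means inhibition at or above a set limit, with a fluorescence interference ratio between 0.5 and a set maximum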
Hits are given with their value; – = inactive; · = no result shown; + = active, no number. Most compounds without a hit are left out; they make up all but 1.7% or so of the library.

SMILES	IDE cell inh	TbMetRS inhib	IDE act	CSN inh	HNF4A DNA FP	TPT1 inhibitor	caTPT1 confirm	RNase T1 counter	CSN5 deneddyl	MMP2 cntr CSN	Thrombin counter	others
COc1ccc(-c2cn(CC[C@@H]3CC[C@H](NC(=O)Cc4ccccn4)[C@@H](CO)O3)nn2)cc1	·	–	·	–	–	·	·	·	·	·	·
CN(C)c1ccc(/C=C(/C(=O)c2ccc(Cl)cc2Cl)n2cncn2)cc1	141	–	–	79	92	121	132	131	93	-23	70	IDE inh confirm=162;HEK293 tox=28
COc1ccc2c(CC(=O)OCC(=O)Nc3ccc(S(N)(=O)=O)cc3)coc2c1	–	–	–	–	–	–	·	·	·	·	·
COc1cc(/C=C2/CC/C(=C/c3ccc(O)c(OC)c3)C2=O)ccc1O	24	–	–	47	48	113	117	119	62	–	72	IDE inh confirm=36;HEK293 tox=32
O=C1NC(=Nc2ccccc2)S/C1=C\C=C\c1ccco1	–	–	–	74	–	24	–	34	80	–	–
COc1cc(/C=C2\SC(=S)N(NS(=O)(=O)c3ccc(C)cc3)C2=O)ccc1O	72	–	–	41	–	30	36	48	63	15	68	IDE inh confirm=161;HEK293 tox=–
O=C(O)CC(C(=O)O)N1C(=O)/C(=C/C=C/c2ccco2)SC1=S (stereo not given)	–	–	–	48	–	67	29	36	–	34	49
COC1=C/C(=C/c2c(N)n3cc(C)sc3nc2=O)C=CC1=O	–	–	–	78	66	81	127	128	66	–	62
CN(/N=C/c1ccc(-c2ccc([N+](=O)[O-])cc2)o1)c1ccccc1	–	–	–	50	48	73	74	82	92	–	25
Cc1ccc(C(=O)N2[C@@H]3CN(C)C(=O)[C@@]2(Cc2ccccc2)[C@H]2C(=O)N(Cc4ccccc4)C(=O)[C@@H]32)cc1	·	–	–	–	–	·	·	·	·	·	·
CCOc1ccc(C(=O)OCC(=O)Nc2ccc(SC(F)F)cc2)cc1OCC	–	–	–	–	–	–	·	·	·	·	·
COc1cccc(N2CCN(S(=O)(=O)c3ccc(-n4cnnn4)cc3)CC2)c1	–	–	–	–	–	–	·	·	·	·	·
O=C(N/N=C\c1c(O)ccc2ccccc12)c1ccc(S(=O)(=O)N2CCCCC2)cc1	–	–	–	96	71	96	100	101	176	-44	–
c1ccc(CCCNc2ncnc3nc[nH]c23)cc1	–	–	–	–	–	–	·	·	·	·	·
COc1ccccc1Nc1nnc(SCC(=O)NC(=O)Nc2ccc3c(c2)OCCO3)s1	–	–	–	–	–	–	·	·	·	·	·
COc1ccc(NC(=O)c2ccccc2[N+](=O)[O-])cc1	–	–	–	–	–	–	·	·	·	·	·
COc1ccc(CCNC(=O)COC(=O)C2CC2)cc1OC	–	–	–	–	–	·	·	·	·	·	·
Cn1cccc1/C=C1\SC(=S)N(NC(=O)c2ccccc2O)C1=O	–	–	–	55	101	79	87	101	95	–	48
C=CCN1C(=O)/C(=C\C=C2\N(C)c3ccccc3C2(C)C)SC1=S	–	–	–	72	–	116	120	115	117	-35	–
COc1ccc(-c2cc(C(F)(F)F)c(C#N)c(SCC(=O)O)n2)cc1OC	–	·	·	·	·	–	·	·	·	·	·
CCOC(=O)Nc1cccc2c1-c1ccc([N+](=O)[O-])cc1C2=O	·	–	–	–	–	·	·	·	·	·	·
Cc1ccccc1C=Nc1ccccc1C(N)=O	–	–	–	–	–	–	·	·	·	·	·
COc1ccc(/C=N/N2C(=O)CSC2=S)cc1Br	–	–	–	58	61	38	62	70	51	–	54
CC1=Nc2ccccc2/C1=C/c1sc(=N)n(-c2nccs2)c1O	–	–	–	44	–	99	112	122	–	17	43
COc1ccc2[nH]c(CN3CCC(CO)(CCOc4ccccc4)CC3)c(C)c2c1	–	–	–	–	–	–	·	·	·	·	·
SMILES	IDE cell inh	TbMetRS inhib	IDE act	CSN inh	HNF4A DNA FP	TPT1 inhibitor	caTPT1 confirm	RNase T1 counter	CSN5 deneddyl	MMP2 cntr CSN	Thrombin counter	others
Cc1c(N2C(=O)/C(=C\c3ccc(N(C)C)cc3)N(C)C2=S)c(=O)n(-c2ccccc2)n1C	53	–	–	75	44	150	132	133	85	–	68	IDE inh confirm=40;HEK293 tox=–
CCn1c2ccccc2c2cc(NC(=O)CSc3nnc(-c4ccc(OC)c(OC)c4)n3N)ccc21	–	–	–	–	–	–	·	·	·	·	·
Cc1nnc(SCC(=O)Nc2ccc([N+](=O)[O-])cc2)n1CC1CCCO1 (stereo not given)	–	–	–	–	–	–	·	·	·	·	·
CN(C)c1ccc(/C=C/C(=O)c2cccnc2)cc1	30	–	–	49	–	93	100	100	52	-43	45	IDE inh confirm=43;HEK293 tox=–
N#C/C(=C\c1ccc(O)cc1)c1nc2ccccc2o1	43	–	–	48	57	102	114	116	114	–	39	IDE inh confirm=119;HEK293 tox=–
CCCCCC(=O)N1C[C@H](n2cc(COC(=O)c3ccccc3)nn2)[C@@H](O)C[C@@H]1c1ccc(OC)cc1	·	–	·	–	–	·	·	·	·	·	·
CN(C)c1ccc(/C=C/C(=O)c2ccccc2O)cc1	–	–	–	70	–	68	55	64	92	–	65
O=C(O)CCCN1C(=O)/C(=C/C=C/c2ccco2)SC1=S	–	–	–	40	–	84	37	38	–	44	22
Cc1c(C(=O)NCc2ccccc2)sc(=O)n1Cc1ccccc1F	·	–	·	–	–	·	·	·	·	·	·
Cc1c(C(=O)Nc2c(F)cccc2F)sc2ncn(CC(=O)N3CCCCC3)c(=O)c12	–	–	–	–	–	–	·	·	·	·	·
O=c1[nH]c(=S)[nH]c2c1C(c1ccc(Br)cc1)c1c([nH]c(=S)[nH]c1=O)O2	–	–	–	84	–	82	–	–	50	33	85
